Measurements reported in ChEMBL document CHEMBL1157467, “Discovery of nonsteroidal 17beta-hydroxysteroid dehydrogenase 1 inhibitors by pharmacophore-based screening of virtual compound libraries” (J Med Chem, 2008).
pIC50, pKi: −log10 of the molar value. Calls of active or inactive are those of the source. The rule behind the calls is not given here.

Tests used:
[1] = molecular target: T1, 17-beta-hydroxysteroid dehydrogenase type 1 (Homo sapiens) (UniProt P14061); assay: Inhibition of human recombinant 17beta-HSD1 expressed in HEK293 cell lysate assessed as conversion of radiolabeled estrone to estradiol at 20 uM; type: cell-free; design: scale not given: the % may be the effect or the level left
T1 sequence (whole entry): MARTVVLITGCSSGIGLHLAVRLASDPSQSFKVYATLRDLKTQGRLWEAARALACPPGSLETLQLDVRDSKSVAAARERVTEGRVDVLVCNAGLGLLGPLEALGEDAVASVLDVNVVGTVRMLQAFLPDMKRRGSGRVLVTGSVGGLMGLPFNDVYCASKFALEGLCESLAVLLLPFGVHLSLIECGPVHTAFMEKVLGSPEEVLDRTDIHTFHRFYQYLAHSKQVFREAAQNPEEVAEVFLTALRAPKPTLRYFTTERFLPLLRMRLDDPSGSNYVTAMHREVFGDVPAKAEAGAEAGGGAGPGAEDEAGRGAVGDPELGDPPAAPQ
Method in brief: (§1)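 HEK-293 cells transiently transfected with human 17β-HSD1 by calcium phosphate were harvested 48 h later, and the pellets were frozen at -70 °C. Pellets were resuspended in 50 mM potassium phosphate, 20% glycerol and 1 mM EDTA. Conversion of 200 nM radiolabeled estrone to estradiol was measured immediately with 500 µM NADPH. […] DMSO was ≤0.1%. Values are mean ± SD from three independent experiments.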

[2] = molecular target: T2, 17-beta-hydroxysteroid dehydrogenase type 2 (Homo sapiens) (UniProt P37059); assay: Inhibition of human recombinant 17beta-HSD2 expressed in HEK293 cell lysate assessed as conversion of radiolabeled estrone to estradiol at 20 uM; type: cell-free; design: scale not given: the % may be the effect or the level left
T2 sequence (whole entry): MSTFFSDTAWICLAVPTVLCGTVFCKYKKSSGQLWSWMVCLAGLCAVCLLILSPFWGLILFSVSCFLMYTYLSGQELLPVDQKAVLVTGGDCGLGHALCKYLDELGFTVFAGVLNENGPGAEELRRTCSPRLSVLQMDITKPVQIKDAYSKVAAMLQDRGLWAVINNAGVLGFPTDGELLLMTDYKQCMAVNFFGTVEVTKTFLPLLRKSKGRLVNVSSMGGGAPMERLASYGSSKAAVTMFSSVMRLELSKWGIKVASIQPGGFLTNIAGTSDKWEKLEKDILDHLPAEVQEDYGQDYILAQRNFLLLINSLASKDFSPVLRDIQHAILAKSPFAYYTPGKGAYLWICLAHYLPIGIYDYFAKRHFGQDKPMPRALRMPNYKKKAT

[3] = molecular target: T3, 17-beta-hydroxysteroid dehydrogenase type 3 (Homo sapiens) (UniProt P37058); assay: Inhibition of human recombinant 17beta-HSD3 expressed in intact HEK293 cells assessed as conversion of androstenedione to testosterone at 20 uM; type: cell-based; design: scale not given: the % may be the effect or the level left
T3 sequence (whole entry): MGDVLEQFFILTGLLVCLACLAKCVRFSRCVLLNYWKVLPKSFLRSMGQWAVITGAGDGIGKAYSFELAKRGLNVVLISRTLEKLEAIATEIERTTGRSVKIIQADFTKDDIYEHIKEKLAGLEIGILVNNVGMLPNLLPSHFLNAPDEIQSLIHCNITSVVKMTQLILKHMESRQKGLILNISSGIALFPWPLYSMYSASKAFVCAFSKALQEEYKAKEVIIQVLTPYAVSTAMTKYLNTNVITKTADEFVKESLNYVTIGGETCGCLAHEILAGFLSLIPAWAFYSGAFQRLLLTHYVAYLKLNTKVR
Method in brief: (§2)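 17β-HSD3 or 17β-HSD5 was transiently expressed in HEK-293 cells. Conversion of androstenedione to testosterone was measured in intact cells without added cofactor. Compounds were tested at 20 µM, with final DMSO ≤0.1%. Values are mean ± SD from three independent experiments.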

[4] = molecular target: T4, Aldo-keto reductase family 1 member C3 (Homo sapiens) (UniProt P42330); assay: Inhibition of human recombinant 17beta-HSD5 expressed in intact HEK293 cells assessed as conversion of androstenedione to testosterone at 20 uM after 24 hrs; type: cell-based; design: scale not given: the % may be the effect or the level left; method in brief: as §2
T4 sequence (whole entry): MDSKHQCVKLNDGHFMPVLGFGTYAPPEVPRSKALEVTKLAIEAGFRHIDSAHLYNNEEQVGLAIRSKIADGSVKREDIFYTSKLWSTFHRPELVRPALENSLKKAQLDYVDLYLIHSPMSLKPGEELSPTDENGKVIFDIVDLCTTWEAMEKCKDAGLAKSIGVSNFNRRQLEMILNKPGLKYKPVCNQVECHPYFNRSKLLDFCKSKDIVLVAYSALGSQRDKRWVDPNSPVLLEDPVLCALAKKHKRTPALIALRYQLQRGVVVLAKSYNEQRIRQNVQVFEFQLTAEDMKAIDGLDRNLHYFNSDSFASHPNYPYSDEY

[5] = molecular target: T5, 11-beta-hydroxysteroid dehydrogenase 1 (Homo sapiens, UniProt P28845); assay: Inhibition of human recombinant 11beta-HSD1 expressed in HEK293 cell lysate assessed as conversion of radiolabeled estrone to estradiol at 20 uM; type: cell-free; design: scale not given: the % may be the effect or the level left
Target sequence in this assay (P28845 whole entry, looked up): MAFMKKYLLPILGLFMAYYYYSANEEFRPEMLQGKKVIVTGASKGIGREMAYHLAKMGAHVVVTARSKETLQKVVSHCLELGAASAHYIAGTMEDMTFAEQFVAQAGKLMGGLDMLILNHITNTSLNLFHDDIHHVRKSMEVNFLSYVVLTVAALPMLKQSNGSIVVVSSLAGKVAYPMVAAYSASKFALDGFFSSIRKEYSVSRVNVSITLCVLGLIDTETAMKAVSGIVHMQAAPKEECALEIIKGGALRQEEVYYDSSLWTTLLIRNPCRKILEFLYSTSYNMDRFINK

[6] = molecular target: T2, 17-beta-hydroxysteroid dehydrogenase type 2 (Homo sapiens); assay: Inhibition of human recombinant 17beta-HSD2 expressed in HEK293 cell lysate assessed as conversion of radiolabeled estrone to estradiol at 40 uM; type: cell-free; design: scale not given: the % may be the effect or the level left
[7] = molecular target: T6, 17-beta-hydroxysteroid dehydrogenase type 1 (Homo sapiens, UniProt P14061); assay: Inhibition of human recombinant 17beta-HSD1 expressed in HEK293 cell lysate assessed as conversion of radiolabeled estrone to estradiol; type: cell-free; method in brief: as §1
T6 sequence (P14061 whole entry): T1 sequence (whole entry)

[8] = molecular target: T5, 11-beta-hydroxysteroid dehydrogenase 1; assay: Inhibition of human recombinant 11beta-HSD1 expressed in HEK293 cell lysate assessed as conversion of radiolabeled estrone to estradiol; type: cell-free
Target sequence in this assay (P28845 whole entry): as the sequence (P28845 whole entry, looked up) above

[9] = molecular target: T7, 17-beta-hydroxysteroid dehydrogenase type 2 (Homo sapiens, UniProt P37059); assay: Inhibition of human recombinant 17beta-HSD2 expressed in HEK293 cell lysate assessed as conversion of radiolabeled estrone to estradiol; type: cell-free
T7 sequence (P37059 whole entry): T2 sequence (whole entry)

`CCOc1cc(/C=N/NC(=O)c2ccccn2)c(Br)c(Br)c1O` gave an Activity [1] of 88%, an Activity [2] of 55% and an Activity [3] of 95%. The Activity [4] was “inactive” and the Activity [5] was 68%.
With `O=c1c(-c2ccc(O)cc2)coc2cc(O)ccc12` the Activity [1] was 35% and the Activity [6] was 58.3%.
`Cc1cc2c(C(C)C)c(O)c(O)c(C=O)c2c(O)c1-c1c(C)cc2c(C(C)C)c(O)c(O)c(C=O)c2c1O` was tested, and the Activity [1] was 60% and the Activity [6] was 64.8%.
`O=c1cc(-c2ccccc2)oc2ccccc12` showed an Activity [1] of 94% and an Activity [6] of 63.9%.
For `O=c1c(-c2ccc(O)cc2)coc2cc(O)cc(O)c12` [GENISTEIN], the Activity [1] was 17%, the pIC50 [7] was 5.66 and the Activity [6] was 15.7%.
`O=S(=O)(Nc1ccccc1)c1ccc2c(c1)Cc1cc(S(=O)(=O)Nc3ccccc3)ccc1-2` gave an Activity [1] of 75%, an Activity [2] of 76% and an Activity [3] of 80%. For the same molecule, the Activity [4] was “inactive” and the Activity [5] was 56%.
`O=C1CC(c2ccccc2)Oc2ccccc21` (stereo not drawn) was tested, and the Activity [1] was 110% and the Activity [6] was 70.7%.
In the case of `Cc1cc(-c2ccc(NS(=O)(=O)c3ccccc3)c(C)c2)ccc1NS(=O)(=O)c1ccccc1`, the Activity [1] was 64%, the Activity [2] was 56% and the Activity [3] was 92%. The Activity [4] was “inactive” and the Activity [5] was 101%.
`Cc1ccc(S(=O)(=O)N/N=C2\C=C[C@H]3[C@@H]4CC=C5C[C@@H](O)CC[C@]5(C)[C@H]4CC[C@]23C)cc1` showed a pIC50 [8] of 5.42, an Activity [1] of 63% and a pIC50 [7] of 4.33. For the same molecule, the Activity [2] was 97%, the Activity [3] was 69% and the Activity [4] was 45%. The Activity [5] was 9%.
`CCOc1cc(/C=N/NC(N)=O)c(Br)c(Br)c1OCC(=O)Nc1ccc(C)cc1` gave a pIC50 [8] of under 4.30, an Activity [1] of 16% and a pIC50 [7] of 5.24. For the same molecule, the Activity [2] was 76%, the Activity [3] was 96% and the Activity [4] was “inactive”. It also gave an Activity [5] of 70%.
In the case of `Cc1cc(/C=N/NC(=O)C(O)(c2ccccc2)c2ccccc2)c(C)n1-c1ccc(O)cc1`, the Activity [1] was 73%, the Activity [2] was 113% and the Activity [3] was 76%. The Activity [4] was “inactive” and the Activity [5] was 90%.
`O=c1c(O)c(-c2ccc(O)c(O)c2)oc2cc(O)cc(O)c12` [QUERCETIN] gave an Activity [1] of 65%, an Activity [6] of 6.07% and a pIC50 [9] of 5.81.
`O=C1CC(c2ccc(O)cc2)Oc2ccccc21` (stereo not drawn) was tested, and the Activity [1] was 99% and the Activity [6] was 63.6%.
Molecule `Cc1cc(OCCOc2ccc(N)cc2)ccc1N1C(N)=NC(N)=NC1(C)C` has an Activity [1] of 84%, an Activity [2] of 59% and an Activity [3] of 99%. For the same molecule, the Activity [4] was “inactive” and the Activity [5] was 99%.
For `CCOc1cc(CNC2C(C)=NN=C2S)cc(Br)c1OCC(=O)NC1CCCCC1` (stereo not drawn), the pIC50 [8] was 5.21, the Activity [1] was 70% and the Activity [2] was 105%. For the same molecule, the Activity [3] was 19%, the Activity [4] was “inactive” and the Activity [5] was 16%.
`O=c1c(O)c(-c2ccc(O)cc2)oc2cc(O)cc(O)c12` [KAEMPFEROL] was tested, and the Activity [1] was 13%, the pIC50 [7] was 5.98 and the Activity [6] was 4.83%. It also gave a pIC50 [9] of 6.44.
`O=C1C[C@@H](c2ccc(O)cc2)Oc2cc(O)cc(O)c21` [NARINGENIN] was tested, and the Activity [1] was 17.2%, the pIC50 [7] was 5.30 and the Activity [6] was 12.6%. The pIC50 [9] was 4.84.
With `COC(C(=O)Nc1ccc(-c2ccc(NC(=O)C(OC)c3ccccc3)c(C)c2)cc1C)c1ccccc1` (stereo not drawn) the Activity [1] was 84%, the Activity [2] was 59% and the Activity [3] was 96%. The Activity [4] was “inactive” and the Activity [5] was 110%.
For `O=C1CC(c2ccccc2)Oc2ccc(O)cc21` (stereo not drawn), the Activity [1] was 102% and the Activity [6] was 42.5%.
`O=C1CC(c2ccccc2O)Oc2ccccc21` (stereo not drawn) gave an Activity [1] of 95% and an Activity [6] of 50.7%.
For `COc1c2c(cc3c1C1Oc4c(ccc(O)c4CC=C(C)C)C1CO3)OC(C)(C)C=C2` (stereo not drawn), the Activity [1] was 54%, the pIC50 [7] was 4.72 and the Activity [2] was 86%. The Activity [3] was 55%, the Activity [4] was “inactive” and the Activity [5] was 96%.
`O=c1cc(-c2ccccc2)oc2cc(O)ccc12` [7-HYDROXYFLAVONE] showed an Activity [1] of 16%, a pIC50 [7] of 5.28 and an Activity [6] of 23.1%. The pIC50 [9] was under 4.70.
`CCCCC(=O)Nc1sc2c(c1C(=O)OCC)CCC(/C=N/O)=C2Cl` gave an Activity [1] of 76%, an Activity [2] of 48% and an Activity [3] of 89%. For the same molecule, the Activity [4] was “inactive” and the Activity [5] was 106%.
For `COc1ccc(-c2coc3cc(O)cc(O)c3c2=O)cc1` [BIOCHANIN], the Activity [1] was 45%, the Activity [6] was 10.1% and the pIC50 [9] was 5.00.
For `CCCCN(C)C(=O)CCCCCS[C@@H]1C[C@@H]2[C@H](CC[C@]3(C)[C@@H](O)CC[C@@H]23)c2ccc(O)cc21`, the pIC50 [7] was 6.77.
`CCOP(=O)(Nc1ccc2c(c1)Cc1c-2cc(Cl)c(NC(C)=O)c1Cl)OCC` was tested, and the Activity [1] was 90%, the Activity [2] was 79% and the Activity [3] was 86%. The Activity [4] was 84% and the Activity [5] was 87%.
`C[C@]12CC[C@@H]3c4ccc(OC5CCCCO5)cc4CC[C@H]3[C@@H]1CC[C@@H]2O` (stereo partly drawn) gave a pIC50 [8] of 4.70, an Activity [1] of 74% and an Activity [2] of 90%. The Activity [3] was 57%, the Activity [4] was “inactive” and the Activity [5] was 365%.
Molecule `COc1ccc([C@@H]2CC(=O)c3c(O)cc(O)cc3O2)cc1O` has an Activity [1] of 44% and an Activity [6] of 36.4%.
With `O=S1OCC2C(CO1)C1(Cl)C(Cl)=C(Cl)C2(Cl)C1(Cl)Cl` (stereo not drawn) [ENDOSULFAN] the Activity [1] was 25%, the pIC50 [7] was 4.32 and the Activity [6] was 51.1%.
`O=c1cc(-c2ccc(O)cc2)oc2cc(O)cc(O)c12` [APIGENIN] gave an Activity [1] of 10%, a pIC50 [7] of 6.15 and an Activity [6] of 25.2%. For the same molecule, the pIC50 [9] was under 4.70.
`Cc1c(/C=N/N=C2\CC[C@H]3[C@@H]4CCc5cc(O)ccc5[C@H]4CC[C@]23C)cnn1C` was tested, and the Activity [1] was 34%, the pIC50 [7] was 4.48 and the Activity [2] was 63%. For the same molecule, the Activity [3] was 75%, the Activity [4] was “inactive” and the Activity [5] was 81%.
`O=c1cc(-c2ccccc2)oc2cc(O)cc(O)c12` gave an Activity [1] of 34% and an Activity [6] of 32.8%.
With `CC1(C)[C@@H](O)CC[C@]2(C)[C@H]3C(=O)C=C4[C@@H]5C[C@@](C)(C(=O)O)CC[C@]5(C)CC[C@@]4(C)[C@]3(C)CC[C@@H]12` the Activity [1] was 53% and the Activity [6] was 24.5%.
`C[C@]12CC[C@@H]3c4ccc(O)cc4CC[C@H]3[C@@H]1C[C@H](CCCCCCCCC(=O)OC[C@H]1O[C@@H](n3cnc4c(N)ncnc43)[C@H](O)[C@@H]1O)[C@@H]2O` showed a pKi [7] of 8.52.
